The values that follow come from ChEMBL document CHEMBL1149130, “Synthesis and biological evaluation of novel chloroethylaminoanthraquinones with potent cytotoxic activity against cisplatin-resistant tumor cells” (J Med Chem, 2004).

Test [1] relates to A2780. The experiment in a line: Growth inhibition against A2780 cisplatin resistant wild-type ovarian cell lines. Type of test: functional, cell-based. Particulars: Homo sapiens. An outline of the steps: (§1)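 Cells in exponential growth (5 × 10⁴ cells/mL) were exposed to compound freshly dissolved in DMSO for 24 h at 37 °C. Drug medium was then replaced with fresh medium, followed by 3 days of growth. Viability was read by sulforhodamine B staining. IC50 is the concentration giving a 50% reduction in SRB colour formation.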

Test [2] has as its system A2780. Put plainly: Growth inhibition against A2780 wild-type ovarian cell lines. Type of test: functional, cell-based. Particulars: Homo sapiens. In short, it runs like this:
as §1

For test [3], the system named is CH1. Put plainly: Growth inhibition against CH-1 wild-type ovarian cell lines. Type of test: functional, cell-based. Particulars: Homo sapiens. In short, it runs like this:
as §1

Test [4] has as its system SK-OV-3. The experiment in a line: Growth inhibition against SKOV3 wild-type ovarian cell lines. Type of test: functional, cell-based. The conditions noted are these: Homo sapiens. An outline of the steps:
as §1

For another test, the species on record is Homo sapiens. The experiment in a line: Resistance factor (IC50 in the resistant cell line/IC50 in the parent cell line). Type of test: functional.
Test [5] has as its system CH1. Put plainly: Growth inhibition against CH-1 cisplatin resistant wild-type ovarian cell lines. Type of test: functional, cell-based, Homo sapiens. An outline of the steps: as §1
The test system of test [6] is CH1. The experiment in a line: Compound was evaluated for growth inhibition against CH1cisR wild-type ovarian cell lines. The conditions noted are these: Homo sapiens. Type of test: functional, cell-based. An outline of the steps:
(§2)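 Cells kept as in earlier work; exponentially growing cultures (5 × 10⁴ cells/mL) given compound freshly dissolved in DMSO, 24 h at 37 °C. Drug medium then replaced with fresh medium, followed by 3 day growth. Viability by sulforhodamine B staining; IC50 taken as concentration giving 50% reduction in SRB colour formation.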

The subject of test [7] is SK-OV-3. Put plainly: Compound was evaluated for growth inhibition against SKOV3 wild-type ovarian cell lines. Type of test: functional, cell-based. The conditions noted are these: Homo sapiens. An outline of the steps: as §2

`CN(CCO)CCNc1ccc(NCCN(C)CCO)c2c1C(=O)c1c(O)ccc(O)c1C2=O`: the IC50 (in general, the point on the concentration scale where inhibition reaches its midpoint) turned out to be 4 nM in the test on A2780 [1]; 4 nM in the test on A2780 [2]; 8 nM in the test on CH1 [3]; 11000 nM in the test on SK-OV-3 [4]; 22 nM with CH1 [5] (Homo sapiens, CH1). For the same molecule, the RF in the test listed under Homo sapiens amounted to 2.6.
`O=C1c2ccccc2C(=O)c2c(NCCN(CCCl)CCCl)ccc(NCCN(CCCl)CCCl)c21`: the IC50 in the test with A2780 [1] came to 96 nM; with A2780 [2], 51 nM; in the test with CH1 [3] it was 78 nM; with SK-OV-3 [4], 860 nM; in the test with CH1 [5] (Homo sapiens, CH1) it was 92 nM. Besides, the RF in the test listed under Homo sapiens came to 1.2; in the test filed under Homo sapiens (Homo sapiens) it was 1.9.
Consider `O=C1c2c(O)ccc(O)c2C(=O)c2c(NCCCN(CCCl)CCCl)ccc(NCCCN(CCCl)CCCl)c21`, for which the IC50 was 38 nM in the test with A2780 [1]; 28 nM in the test with A2780 [2]; 25 nM in the test on CH1 [3]; 185 nM in the test on SK-OV-3 [4]; 35 nM with CH1 [5] (Homo sapiens, CH1). For the same molecule, the RF in the test filed under Homo sapiens (Homo sapiens) came out at 1.4.
In the case of `CN(C)CCNc1ccc(NCCN(CCO)CCO)c2c1C(=O)c1c(O)ccc(O)c1C2=O`, the IC50 was determined as 13 nM in the test with A2780 [1]; 13 nM in the test with A2780 [2]; 30 nM in the test on CH1 [3]; 260 nM with SK-OV-3 [4]; 46 nM in the test with CH1 [5] (Homo sapiens, CH1). The RF was 1.6 in the test listed under Homo sapiens and 1 in the test filed under Homo sapiens (Homo sapiens).
With `O=C1c2ccccc2C(=O)c2c(NCCCN(CCO)CCO)ccc(NCCCN(CCO)CCO)c21`, the IC50 turned out to be 3400 nM in the test on A2780 [1]; 3500 nM in the test with A2780 [2]; 2200 nM in the test on CH1 [3]; 2400 nM with CH1 [6]; 6700 nM with SK-OV-3 [7]. Besides, the RF in the test filed under Homo sapiens was determined as 1.1; in the test listed under Homo sapiens (Homo sapiens), 1.
Regarding `O=C1c2ccccc2C(=O)c2c(NCCN(CCO)CCO)ccc(NCCN(CCO)CCO)c21`, the IC50 with A2780 [1] worked out at 3500 nM; in the test on A2780 [2], 3300 nM; with CH1 [3] it was 3900 nM; with CH1 [6], 3300 nM; with SK-OV-3 [7], 18000 nM. Also, the RF in the test listed under Homo sapiens stood at 0.8; in the test listed under Homo sapiens (Homo sapiens) it was 1.1.
`O=C1c2ccccc2C(=O)c2c(NCCCN(CCCl)CCCl)ccc(NCCCN(CCCl)CCCl)c21`: the IC50 in the test with A2780 [1] worked out at 52 nM; in the test on A2780 [2], 31 nM; in the test with CH1 [3], 30 nM; in the test on SK-OV-3 [4], 190 nM; with CH1 [5] (Homo sapiens, CH1), 110 nM. In addition, the RF in the test filed under Homo sapiens came out at 3.7.
With `CN(CCO)CCNc1ccc(NCCN(C)CCO)c2c1C(=O)c1ccccc1C2=O`, the IC50 in the test on A2780 [1] was determined as 580 nM; in the test with A2780 [2], 720 nM; with CH1 [3], 680 nM; in the test with SK-OV-3 [4], 3300 nM; with CH1 [5] (Homo sapiens, CH1), 800 nM. Moreover, the RF in the test listed under Homo sapiens is 1.2; in the test filed under Homo sapiens (Homo sapiens), 0.8.
With `CN(C)CCNc1ccc(NCCN(CCCl)CCCl)c2c1C(=O)c1c(O)ccc(O)c1C2=O`, the IC50 was 19 nM in the test with A2780 [1]; 16 nM with A2780 [2]; 18 nM in the test with CH1 [3]; 155 nM in the test with SK-OV-3 [4]; 19 nM with CH1 [5] (Homo sapiens, CH1). In addition, the RF came to 1 in the test listed under Homo sapiens and 1.2 in the test listed under Homo sapiens (Homo sapiens).
With `CN(CCCl)CCNc1cccc2c1C(=O)c1ccccc1C2=O`, the IC50 is 8000 nM in the test on A2780 [1]; 4600 nM in the test with A2780 [2]; 2500 nM with CH1 [3]; 13500 nM in the test on SK-OV-3 [4]; 3100 nM with CH1 [5] (Homo sapiens, CH1). For the same molecule, the RF in the test listed under Homo sapiens is 1.2; in the test listed under Homo sapiens (Homo sapiens) it was 1.7.
`CN(CCCl)CCNc1ccc(NCCN(C)CCCl)c2c1C(=O)c1ccccc1C2=O`: the IC50 is 355 nM with A2780 [1]; 135 nM in the test with A2780 [2]; 110 nM in the test on CH1 [3]; 770 nM in the test with SK-OV-3 [4]; 145 nM in the test with CH1 [5] (Homo sapiens, CH1). Moreover, the values for the RF in the test filed under Homo sapiens and in the test filed under Homo sapiens (Homo sapiens) were 1.3 and 2.6, respectively.
In the case of `O=C(O)CCCc1ccc(N(CCCl)CCCl)cc1` [CHLORAMBUCIL], the IC50 in the test with A2780 [1] was 52500 nM; in the test on CH1 [3] it was 3300 nM; in the test with SK-OV-3 [4] it was 35000 nM; in the test on CH1 [5] (Homo sapiens, CH1), 7900 nM. In addition, the RF in the test listed under Homo sapiens was found to be 2.4.
In the case of `O=C1c2c(O)ccc(O)c2C(=O)c2c(NCCCN(CCO)CCO)ccc(NCCCN(CCO)CCO)c21`, the IC50 came out at 740 nM with A2780 [1]; 680 nM in the test on A2780 [2]; 580 nM with CH1 [3]; 2450 nM in the test with SK-OV-3 [4]; 780 nM in the test on CH1 [5] (Homo sapiens, CH1). Besides, the RF amounted to 1.3 in the test filed under Homo sapiens and 1.1 in the test filed under Homo sapiens (Homo sapiens).
Regarding `CN(CCO)CCNc1cccc2c1C(=O)c1ccccc1C2=O`, the IC50 in the test with A2780 [1] was 4200 nM; in the test on A2780 [2] it was 3400 nM; with CH1 [3], 2900 nM; in the test on SK-OV-3 [4], 13000 nM; in the test with CH1 [5] (Homo sapiens, CH1) it was 2800 nM. The RF turned out to be 1 in the test filed under Homo sapiens and 1.2 in the test listed under Homo sapiens (Homo sapiens).
Take `O=C1c2ccccc2C(=O)c2c(NCCCN(CCCl)CCCl)cccc21`: the IC50 came to 640 nM in the test with A2780 [1]; 410 nM with A2780 [2]; 185 nM in the test on CH1 [3]; 1900 nM with SK-OV-3 [4]; 550 nM with CH1 [5] (Homo sapiens, CH1). The RF was 2.9 in the test filed under Homo sapiens and 1.6 in the test listed under Homo sapiens (Homo sapiens).
Consider `CN(CCO)CCCNc1cccc2c1C(=O)c1ccccc1C2=O`, for which the IC50 in the test with A2780 [1] was 3300 nM; in the test with A2780 [2], 3100 nM; in the test with CH1 [3], 2600 nM; in the test with SK-OV-3 [4], 11500 nM; with CH1 [5] (Homo sapiens, CH1) it was 2600 nM. Moreover, the RF in the test filed under Homo sapiens worked out at 1; in the test filed under Homo sapiens (Homo sapiens), 1.1.
With `CN(CCCl)CCNc1ccc(NCCN(C)CCCl)c2c1C(=O)c1c(O)ccc(O)c1C2=O`, the half-maximal inhibitory concentration (IC50) with A2780 [1] worked out at 24 nM; in the test on A2780 [2], 9 nM; with CH1 [3], 7 nM; in the test with SK-OV-3 [4], 100 nM; in the test on CH1 [5] (Homo sapiens, CH1), 14 nM. Further, the RF in the test filed under Homo sapiens worked out at 1.9; in the test filed under Homo sapiens (Homo sapiens), 2.7.
Consider `O=C1c2c(O)ccc(O)c2C(=O)c2c(NCCN(CCCl)CCCl)ccc(NCCN(CCCl)CCCl)c21`, for which the IC50 in the test with A2780 [1] was found to be 170 nM; in the test with A2780 [2], 120 nM; with CH1 [3] it was 54 nM; in the test on SK-OV-3 [4], 1450 nM; with CH1 [5] (Homo sapiens, CH1) it was 110 nM. Also, the figures for the RF in the test filed under Homo sapiens and in the test filed under Homo sapiens (Homo sapiens) were 2 and 1.4, respectively.
Regarding `CN(C)CCNc1ccc(NCCN(C)CCO)c2c1C(=O)c1c(O)ccc(O)c1C2=O`, the half-inhibitory concentration (IC50) in the test on A2780 [1] came out at 5 nM; with A2780 [2], 5 nM; with CH1 [3], 24 nM; with SK-OV-3 [4], 300 nM; in the test with CH1 [5] (Homo sapiens, CH1), 45 nM. Moreover, the figures for the RF in the test listed under Homo sapiens and in the test filed under Homo sapiens (Homo sapiens) were 1.9 and 1, respectively.
`CN(CCCl)CCCNc1cccc2c1C(=O)c1ccccc1C2=O`: the concentration for half-maximal inhibition (IC50) in the test on A2780 [1] was found to be 2700 nM; with A2780 [2], 2700 nM; in the test on CH1 [3], 1440 nM; with SK-OV-3 [4], 10800 nM; with CH1 [5] (Homo sapiens, CH1) it was 1300 nM. For the same molecule, the figures for the RF in the test listed under Homo sapiens and in the test listed under Homo sapiens (Homo sapiens) were 0.9 and 1, respectively.
CISPLATIN: the IC50 with CH1 [5] (ch1) worked out at 650 nM.
In the case of `O=C1c2c(O)ccc(O)c2C(=O)c2c(NCCN(CCO)CCO)ccc(NCCN(CCO)CCO)c21`, the IC50 in the test on A2780 [1] came to 115 nM; with A2780 [2], 82 nM; in the test on CH1 [3] it was 300 nM; in the test on SK-OV-3 [4], 1500 nM; with CH1 [5] (Homo sapiens, CH1), 370 nM. In addition, the RF in the test filed under Homo sapiens is 1.2; in the test listed under Homo sapiens (Homo sapiens), 1.4.
